From ChEMBL document CHEMBL1125929, “Octoclothepin enantiomers. A reinvestigation of their biochemical and pharmacological activity in relation to a new receptor-interaction model for dopamine D-2 receptor antagonists” (J Med Chem, 1991)

Assays:
Assay type in all cases: functional
Conditions in all cases: sc
Rattus norvegicus [1] = assay: Dose to antagonise, when given subcutaneously to 6-OH-DA-lesioned rats, using pergolide antagonism test.(in vivo)
Method in brief: (§1)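 Unilateral 6-OHDA-lesioned rats, tested 2–9 months after lesioning once stable contralateral circling was seen. Agonist was pergolide (0.05 μmol/kg sc) or SK&F 38393 (4.3 μmol/kg sc), given 2 h after the test compound. Inhibition was calculated as percent of each rat's own control circling response. Four to eight rats per dose.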

Rattus norvegicus [2] = assay: Dose to antagonise, when given subcutaneously to rats (in vivo) using quipazine antagonism test.
Method in brief: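 Rats got test compound 2 h before quipazine (15 μmol/kg sc). Each rat was observed singly in a perspex box, and head twitches were counted 30–40 min after quipazine. Inhibition was expressed as percent of a parallel control group. Four to eight rats per dose.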

Rattus norvegicus [3] = assay: Dose to antagonise, when given subcutaneously to rats (in vivo) using inhibition of locomotor motility test
Method in brief: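 Locomotor activity of male Wistar rats was measured in photocell cages 2 h after test compound or saline. Four to eight animals per dose.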

Rattus norvegicus [4] = assay: Dose to antagonise, when given subcutaneously to rats (in vivo) using flexor reflex St 587 antagonism test.
Rattus norvegicus [5] = assay: Dose to antagonise, when given subcutaneously to rats (in vivo) using catalepsy test, maximum effect 1-6h.
Method in brief: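 Male Wistar rats (170–270 g) were scored hourly 1–6 h after dosing on a vertical wire grid. Catalepsy counted as present after at least 15-s immobility. The maximum effect over 1–6 h was taken. Eight to twelve animals per dose.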

Mus musculus = assay: Dose to antagonise, when given subcutaneously to mice (in vivo) using methyl phenidate antagonism test
Method in brief: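 Male NMRI mice (18–25 g) got test compound sc 2 h before methyl phenidate (222 μmol/kg sc). Mice were placed in pairs on corrugated cardboard in gnawing cages. Gnawing was judged 1 h later by inspecting the cardboard. Six to nine pairs per dose.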

Rattus norvegicus [6] = assay: Dose to antagonise, when given subcutaneously to 6-OH-DA-lesioned rats, using SK & F 38393 antagonism test.(in vivo); method in brief: as §1

SMILES | ED50 (Rattus norvegicus [1]) | ED50 (Rattus norvegicus [2]) | ED50 (Rattus norvegicus [3]) | ED50 (Rattus norvegicus [4]) | ED50 (Rattus norvegicus [5]) | ED50 (Mus musculus) | ED50 (Rattus norvegicus [6])
CN1CCN([C@H]2Cc3ccccc3Sc3ccc(Cl)cc32)CC1 | 0.017 µmol/kg | 0.02 µmol/kg | 0.12 µmol/kg | 0.26 µmol/kg | 0.65 µmol/kg | 0.2 µmol/kg | 0.85 µmol/kg
CN1CCN([C@@H]2Cc3ccccc3Sc3ccc(Cl)cc32)CC1 | 0.31 µmol/kg | 0.012 µmol/kg | 0.46 µmol/kg | 0.095 µmol/kg | 24 µmol/kg | 3.8 µmol/kg | 1.9 µmol/kg
CN1CCN(C2Cc3ccccc3Sc3ccc(Cl)cc32)CC1 (stereo unspecified) [CLOROTEPINE] | 0.033 µmol/kg | 0.019 µmol/kg | 0.18 µmol/kg | 0.064 µmol/kg | 1.3 µmol/kg | 0.19 µmol/kg | 0.25 µmol/kg
